Measurements from publication PMC4123212 (Chemistry & biology, 2014).

What was measured:
[1] = target: T1, Erk2^WT (Rattus norvegicus, UniProt P63086); assay: Activation inhibition assay; format: biochemical; settings: ELISA
[2] = target: phospho-Erk2^DS2 (Rattus norvegicus, UniProt P63086, C164L/Q103A); assay: Phosphatase inhibition: DUSP6-mediated dephosphorylation; format: biochemical; settings: phospho-Erk2^DS2, relative to apo enzyme, ELISA
[3] = target: GFP-tagged Erk2^WT in HEK293 cells (Rattus norvegicus, UniProt P63086); assay: In-cell activation inhibition, EGF-stimulated HEK293 cells; format: cell-based; settings: 2 at 100-1000 nM, SB203580 1000 nM, immunoblot
Procedure, shortened: (§1)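 Low-passage HEK293 transiently transfected with GFP-Erk2 plasmid, split next day into 96-well format, serum-starved 24 h. Test compound added for 1 h at 37 °C (final 1% DMSO), then human EGF 50 ng/mL for 5 min at 37 °C. DMSO controls with and without EGF. Cells lysed by boiling in SDS loading buffer; SDS-PAGE, immunoblot for GFP and ppErk.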

[4] = target: T2, Erk2^DS1 (Rattus norvegicus, UniProt P63086, C164L/Q103T); assay: Activation inhibition assay; format: biochemical; settings: Erk2^DS1, ATP 5 µM, bis-phosphorylated Erk2 by ELISA
Procedure, shortened: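 Erk2 variant preincubated 30 min at RT with ATP (5 µM) and titrated test compound (2% DMSO) in 50 mM MOPS pH 7.4, 10 mM MgCl2, 1 mM DTT, 0.001% Tween 20, 0.1 mg/mL BSA. MEK2 then added and incubated at RT; enzyme levels and times set by linearity. Quenched with 20 mM EDTA, plate-bound overnight at 4 °C, then anti-phospho-Erk2/HRP ELISA. EC50 from nonlinear regression; triplicates.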

[5] = target: T2, Erk2^DS1; assay: Activation inhibition assay; format: biochemical; settings: Erk2^DS1, PhosTag-acrylamide PAGE
Procedure, shortened: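 This run uses the MOPS/MgCl2 activation setup (ATP 5 µM, 30 min compound preincubation at RT) but with tenfold more MEK2. Reactions were stopped in SDS loading buffer without EDTA. Erk2 phospho-forms were resolved by SDS-PAGE in gels containing 50 µM PhosTag-acrylamide and 100 µM MnCl2.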

[6] = tested on: Erk2^DS1 (Q103T/C164L); settings: ref Hari et al., 2013; cited from earlier work
[7] = target: T1, Erk2^WT; settings: Ki values reported previously, ref Hari et al., 2013; cited from earlier work
[8] = target: T1, Erk2^WT; assay: DUSP6 activation inhibition; format: biochemical; settings: inhibitor 5 µM, 4-MUP turnover
Procedure, shortened: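 DUSP6 (140 nM) added for 1 h at RT, then 4-MUP (250 µM). Fluorescence read at Ex/Em 355/460 nm after 2 h at RT; Erk2-free wells used as background.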

[9] = target: Erk2^DS2 (Q103A/C164L) (Rattus norvegicus, UniProt P63086, C164L/Q103A); settings: ref Hari et al., 2013; cited from earlier work
[10] = target: phospho-Erk2^WT (Rattus norvegicus, UniProt P63086); assay: Phosphatase inhibition: DUSP6-mediated dephosphorylation; format: biochemical; settings: ELISA
[11] = target: GFP-tagged Erk2^DS1 in HEK293 cells (Rattus norvegicus, UniProt P63086, C164L/Q103T); assay: In-cell activation inhibition, EGF-stimulated HEK293 cells; format: cell-based; settings: 2 at 100-1000 nM, SB203580 1000 nM, immunoblot
Procedure, shortened: as §1

C[S+]([O-])c1ccc(-c2nc(-c3ccncc3)c(-c3ccc(F)cc3)[nH]2)cc1 (centres unmarked) [SB203580]
Decrease in the amount of activation loop phosphorylated Erk2 (MEK2) [1]: neither 2 nor SB203580 lead to a significant decrease | Effect on DUSP6-mediated dephosphorylation of the TxY motif [2]: enhanced the phosphatase activity of DUSP6 | Cellular Erk2 activation upon EGF stimulation [3]: not affected | Inhibition of dual phosphorylation of Erk2's activation loop by MEK2 [4]: only a minimal effect | Formation of bis-phosphorylated Erk2 (MEK2) [5]: comparable levels of bis-phosphorylation | Sensitivity of drug sensitive Erk2 mutant to inhibitor [6]: highly sensitive | Inhibition of wild type Erk2 [7]: very weakly inhibited | Effect on Erk2-mediated activation of DUSP6 [8]: none of these ligands affected | Sensitivity of drug sensitive Erk2 mutant to inhibitor [9]: highly sensitive | Effect on DUSP6-mediated dephosphorylation [10]: none of the inhibitors affected | Cellular Erk2 activation upon EGF stimulation [11]: had no effect
